Laboratory results taken from ChEMBL document CHEMBL4513216, “Probing the Open Global Health Chemical Diversity Library for Multistage-Active Starting Points for Next-Generation Antimalarials” (ACS Infect Dis, 2020).

Assay: Toxicity liver stage against HepG2, at 10uM
Assay type: cell-based
Set-up: test concentration 10 uM, cell line HepG2-A16-CD81EGFP
Details: human, HepG2-A16-CD81EGFP cells; read-out: INHIBITION
Outline: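 Uninfected HepG2-A16-CD81EGFP cells, 3 × 10^3 per well, 1536-well, plated on prespotted compound at 10 μM final, parasite-free screening media added to match infected plates; puromycin 10 μM positive, DMSO 0.5% negative; run in parallel with 48 h PbLuc assay at 37 °C, 5% CO2; viability by CellTiter-Glo luminescence, normalized to controls.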
`CC(C)CNC(=O)CSc1nnc(OC(C)C)s1` showed a cytotoxicity at 10 µM of 1.97%.
With `CCCn1ccc2cc(NC(=O)NCCn3cnnc3CC)ccc21` the cytotoxicity at 10 µM was 2.47%.
In the case of `Cc1nn(CCO)c(C)c1CNC1CCC(C)(C)c2ccccc21` (stereo unspecified), the cytotoxicity at 10 µM is reported as -3.34%.
Work on `NC(=O)c1cncc(N2CCN(Cc3cccc4nsnc34)CC2)n1` yielded a cytotoxicity at 10 µM of 8.15%.
In the case of `COc1ccc(CCC2CCCN(C(=O)CCc3cc(O)no3)C2)cc1` (stereo unspecified), the cytotoxicity at 10 µM is reported as -3.66%.
In the case of `COCc1ncc(CN2CCC3(CCNC(=O)CC3)CC2)cn1`, the cytotoxicity at 10 µM is reported as -147%.
`Cc1cc(C)c(-n2cc(CCO)cn2)cc1C` gave a cytotoxicity at 10 µM of 0.334%.
In the case of `COc1ccccc1[C@@H]1CN(Cc2c(C)noc2C)C[C@H]1C(=O)O`, the cytotoxicity at 10 µM is reported as -9.94%.
With `CN(C)CC1(O)CCCN(C(=O)CCn2cc(Cl)cn2)C1` (stereo unspecified) the cytotoxicity at 10 µM was -138%.
With `Clc1cc(NCc2ccncc2)nc2[nH]ccc12` the cytotoxicity at 10 µM was 6.58%.
`CC(C)N1CCCC(C(=O)NCc2noc(Cc3ccccc3)n2)C1` (stereo unspecified) gave a cytotoxicity at 10 µM of -1.49%.
Work on `CN(Cc1cnccn1)CC1CCOc2ccccc2C1` (stereo unspecified) yielded a cytotoxicity at 10 µM of -3.75%.
`c1ccc2sc(N3CCCC4(CCOC4)C3)nc2c1` (stereo unspecified) showed a cytotoxicity at 10 µM of -5.08%.
Work on `COc1cccc(Cl)c1C(C(=O)O)N1CCC(Cn2cccn2)CC1` (stereo unspecified) yielded a cytotoxicity at 10 µM of -12.5%.
`Cc1ccccc1[C@@H]1CN(CCCS(=O)(=O)N(C)C)C[C@H]1C(=O)O` gave a cytotoxicity at 10 µM of -5.51%.
Molecule `Cc1nn(C)c2nc(N3CCNC(=O)C3C(C)C)sc12` (stereo unspecified) has a cytotoxicity at 10 µM of -10%.
`COc1ccccc1CN1C(=O)O[C@@H]2CN(Cc3cccc(C)n3)C[C@@H]21` showed a cytotoxicity at 10 µM of 2.64%.
In the case of `CN(C)C(=O)c1ccc2c(c1)N(C)C(CC(=O)NCCOCCO)CO2` (stereo unspecified), the cytotoxicity at 10 µM is reported as -7.96%.
Work on `Cc1nccc(-c2ccccc2)c1C(=O)N1CCC2(CC(=O)NC2=O)C1` (stereo unspecified) yielded a cytotoxicity at 10 µM of -2.12%.
Work on `CCn1cc(C(=O)N2CCCC3(CCC(=O)N(CCC(C)C)C3)C2)cn1` (stereo unspecified) yielded a cytotoxicity at 10 µM of -1.19%.
For `Cc1n[nH]c(C)c1CC(=O)N1CCCN(C)C2(CCN(C)CC2)C1`, the cytotoxicity at 10 µM was 11.7%.
`COc1ccc(OCc2nc(C(=O)N3CCC(NC(C)=O)C3)co2)cc1` (stereo unspecified) gave a cytotoxicity at 10 µM of -1.21%.
With `CN(Cc1noc2c1CCCC2)C(=O)CN1C(=O)COc2ccccc21` the cytotoxicity at 10 µM was -55.1%.
`O=C(O)C1(O)CCN(c2ccnc3c(C(F)(F)F)cccc23)CC1` gave a cytotoxicity at 10 µM of 5.56%.
Molecule `COc1ccc([C@@H]2CN(c3cc(C(=O)O)ccn3)C[C@H]2N(C)C)cc1` has a cytotoxicity at 10 µM of 10.3%.
For `CCC1c2cccn2CCN1C(=O)c1ccno1` (stereo unspecified), the cytotoxicity at 10 µM was -8.58%.
Work on `COc1ncccc1NC(=O)N(Cc1ccccn1)C1CC1` yielded a cytotoxicity at 10 µM of 9.11%.
Molecule `Cc1cc(CN(C)CC(c2cccs2)N2CCOCC2)on1` (stereo unspecified) has a cytotoxicity at 10 µM of 0.049%.
For `Cc1nc(C)n(CC2CCCN(Cc3ccc4c(c3)OCCO4)C2)n1` (stereo unspecified), the cytotoxicity at 10 µM was -18.9%.
Work on `O=C(NCc1nn(-c2ccccc2)c2c1CCC2)N1CCCC(O)C1` (stereo unspecified) yielded a cytotoxicity at 10 µM of -10.2%.
For `Cc1cnn(CCNCc2nc(-c3ccccn3)no2)c1`, the cytotoxicity at 10 µM was -8%.
For `Cn1c(CN2CCCC(c3noc(C4CC4)n3)C2)cc(=O)n(C)c1=O` (stereo unspecified), the cytotoxicity at 10 µM was -11.2%.
In the case of `CC(C)c1ccc(OCC(=O)N2CCOCC2c2ncon2)cc1` (stereo unspecified), the cytotoxicity at 10 µM is reported as -9.01%.
`O=C(NCCOC1CCCC1)c1ccc(-c2ccco2)[nH]c1=O` gave a cytotoxicity at 10 µM of -20%.
In the case of `CN1CCC/C1=N\S(=O)(=O)c1ccc(NC(=O)c2ccsc2)cc1`, the cytotoxicity at 10 µM is reported as 6.49%.
Work on `CCc1nc(C)c(C(=O)N2CCCN(Cc3cnn(C)c3)CC2)s1` yielded a cytotoxicity at 10 µM of -2.41%.
`CC(C)(C)NCc1ccc(OCc2ccc3c(c2)OCCO3)cc1` showed a cytotoxicity at 10 µM of 1.99%.
In the case of `CNC(=O)[C@@H](c1ccccc1F)N1CCC[C@H]1C(=O)NC1CCCC1`, the cytotoxicity at 10 µM is reported as 0.344%.
For `COCC(=O)N1CCN(Cc2cccnc2)c2ncccc2C1`, the cytotoxicity at 10 µM was 10.2%.
`O=C(NCc1cccnc1)C1=NOC2(CCN(C(=O)N3CCCC3)C2)C1` (stereo unspecified) showed a cytotoxicity at 10 µM of -4.8%.
With `COc1cccc(CN2CCC3(CC2)CCN(C(=O)[C@@H]2CCCO2)C3)c1` the cytotoxicity at 10 µM was 0.523%.
`CC(=O)N1Cc2nccn2CC(CNC(=O)c2cccnc2)C1` (stereo unspecified) showed a cytotoxicity at 10 µM of -146%.
Work on `c1cncc(-c2ncnc3c2CCN(Cc2cccs2)CC3)c1` yielded a cytotoxicity at 10 µM of 19.9%.
`Cc1cnc(N2CCCC3(CCN(Cc4csc(C)n4)C3=O)C2)nc1` (stereo unspecified) showed a cytotoxicity at 10 µM of -5.15%.
Molecule `O=C(C1CCC1)N1CCO[C@H]2[C@H](OCCCn3cccn3)CC[C@@H]21` has a cytotoxicity at 10 µM of 16.7%.
For `O=C(NC1CC1)[C@@H]1CCO[C@@H]2CCN(C3CCOCC3)C[C@H]21`, the cytotoxicity at 10 µM was -9.99%.
Work on `CCc1ncnc2c1CCN(C(=O)c1ccncc1F)CC2` yielded a cytotoxicity at 10 µM of -88.5%.
`Cc1ccsc1C(=O)N1CC[C@H]2CO[C@H](CN(C)C)[C@H]2C1` showed a cytotoxicity at 10 µM of 2.93%.
Work on `O=C(NCc1cccs1)[C@H]1CC[C@@H]2[C@@H](CCN2c2ncccn2)O1` yielded a cytotoxicity at 10 µM of -24.2%.
`Cn1nnc2c1CCN(Cc1ccco1)C2COCc1ccccc1` (stereo unspecified) gave a cytotoxicity at 10 µM of -133%.
`CNCC(=O)N1CC(c2cc(Nc3nc(C)cs3)nc(C)n2)C1` gave a cytotoxicity at 10 µM of -21.2%.
Molecule `CC(C)CCN1C[C@@H]2OCCN(c3ncc(F)cn3)[C@@H]2C1` has a cytotoxicity at 10 µM of 4.91%.
With `CN(C)C1COC2(CCN(Cc3ccc4c(c3)OCO4)CC2)C1` (stereo unspecified) the cytotoxicity at 10 µM was -5.19%.
Work on `Cc1ncsc1CN1C[C@@H]2COC[C@]2(CNC(=O)c2ccccc2)C1` yielded a cytotoxicity at 10 µM of -2.39%.
With `COCC1CC2(CCN(Cc3nccn3C)CC2)CN1c1ncccn1` (stereo unspecified) the cytotoxicity at 10 µM was 5.1%.
In the case of `Cc1cccc(C(=O)N2C[C@@H]3C(CC(=O)NC(C)C)[C@@H]3C2)n1` (stereo partly specified), the cytotoxicity at 10 µM is reported as -3.69%.
